Source: ChEMBL document CHEMBL4680064, “Natural product inspired optimization of a selective TRPV6 calcium channel inhibitor” (RSC Med Chem, 2020)
Active and inactive are the calls of the source. No cut-off for these calls is given here.

Target: T1, Transient receptor potential cation channel subfamily V member 6 (Homo sapiens) (UniProt Q9H1D0)
T1 sequence (whole entry): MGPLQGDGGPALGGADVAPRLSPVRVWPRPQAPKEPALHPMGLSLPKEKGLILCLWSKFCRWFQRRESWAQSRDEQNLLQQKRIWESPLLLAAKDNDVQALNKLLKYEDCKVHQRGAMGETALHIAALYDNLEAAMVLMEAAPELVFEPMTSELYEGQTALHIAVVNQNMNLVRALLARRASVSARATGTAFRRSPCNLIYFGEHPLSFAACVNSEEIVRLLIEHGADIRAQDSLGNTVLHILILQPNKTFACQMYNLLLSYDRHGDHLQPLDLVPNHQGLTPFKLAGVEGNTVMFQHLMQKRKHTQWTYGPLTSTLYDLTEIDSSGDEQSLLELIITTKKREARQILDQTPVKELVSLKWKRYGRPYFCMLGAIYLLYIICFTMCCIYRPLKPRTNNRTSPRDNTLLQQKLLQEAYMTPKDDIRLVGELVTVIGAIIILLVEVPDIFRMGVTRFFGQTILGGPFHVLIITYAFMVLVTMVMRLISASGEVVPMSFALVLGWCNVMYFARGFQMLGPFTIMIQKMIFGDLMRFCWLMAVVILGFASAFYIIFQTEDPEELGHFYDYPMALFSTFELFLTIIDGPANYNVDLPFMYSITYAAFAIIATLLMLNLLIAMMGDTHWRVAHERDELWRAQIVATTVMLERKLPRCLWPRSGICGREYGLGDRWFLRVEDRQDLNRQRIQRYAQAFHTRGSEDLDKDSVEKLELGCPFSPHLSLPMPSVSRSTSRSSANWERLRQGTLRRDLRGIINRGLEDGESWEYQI
Experiment: Inhibition of human TRPV6 expressed in HEK293 cells assessed as reduction in Cd2+ influx at 10 uM preincubated with compound followed by Cdcl2 addition measured for 12 to 30 mins by Leadmium-green and Alexafluor-594 conjugate based confocal microscopic analysis
Format: cell-based
Conditions: time lower […], time upper 30.0 min
Method in brief: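 HEK-hTRPV6 cells on poly-D-lysine chambered coverglass, 24 h. Stained 30 min at 37 °C in nominally Ca²⁺-free buffer with Leadmium Green, Hoechst 33258 and WGA-Alexa Fluor 594 at 5, 1 and 5 ng/µL final. Washed, then test compound at 10 µM or DMSO added. CdCl2 at 50 µM final was added at the start of 30 min confocal imaging at 100X. Total fluorescence per channel was plotted over time.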

inhibition: Active
Structure (SMILES): O=c1ccc(CN2CCN([C@H]3CC[C@@](O)(c4cccc(C(F)(F)F)c4)CC3)CC2)c[nH]1
